Results: ChEMBL document CHEMBL3997773, “Synthesis of C-4-Substituted Steviol Derivatives and Their Inhibitory Effects against Hepatitis B Virus” (J Nat Prod, 2016)
Calls of active or inactive are those of the source. The rule behind the calls is not given here.

Columns and labels:
[1] = system: Hepatitis B virus; assay: Decrease in HBV preS promoter activity infected in human HuH7 cells cotransfected with pHBV1.2 at 10 ug/ml after 24 hrs by luciferase reporter gene assay; type: cell-based
In short: (§1)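 Huh7 cells were seeded for 24 h, then cotransfected with pHBV1.2, pRLSV40 and a pGL4.17-based Core (nt 1636-1851), S (nt 3114-220), PreS (nt 2438-2855) or X (nt 1071-1357) promoter-luciferase construct for 24 h. Cells were then treated at 10 μg/mL for 24 h and lysates were assayed for luciferase. Mean ± SD, n = 3.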

[2] = system: Huh-7; assay: Decrease in NF-kB p65 protein expression in human HuH7 cells transfected with pHBV1.2 at 10 ug/ml after 2 days by immunoblot method relative to control; type: functional
In short: (§2)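 Huh7 cells were transfected with pHBV1.2 for 2 days, then treated at 2.5, 5 or 10 μg/mL for another 2 days. Whole-cell protein was extracted with protease inhibitors. NF-κB p65/p50, phospho-p65, IKKα/β and IκBα/phospho-IκBα were detected by immunoblot. Blots are representative of three experiments.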

[3] = Effect on AP-2 (unknown origin) promoter activity expressed in human HuH7 cells cotransfected with pHBV1.2 at 10 ug/ml after 24 hrs by luciferase reporter gene assay; type: cell-based
In short: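 Huh7 seeded in 24-well plates for 24 h. They were cotransfected with pHBV1.2 plus a luciferase reporter carrying the AP-2 (pAP2-Luc) or ISRE (pISRE-Luc) element, at 1 μg/well, and pRLSV40, in serum-free DMEM for 24 h. After a PBS wash, cells were placed in DMEM with 2% FBS and treated with 10 μg/mL. Luciferase was read from lysates; mean ± SD, n = 3.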

[4] = system: Huh-7; assay: Cytotoxicity against human HuH7 cells infected with Hepatitis B virus subtype adw2 assessed as reduction in cell viability at >80 ug/ml after 3 days by MTS assay; type: cell-based; conditions: huh-7, 72 h
In short: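 HBV-expressing Huh7 cells were plated for 24 h, then exposed to serial dilutions (2.5–160 μg/mL) for 3 days. Viability was measured by MTS assay. Mean ± SD, n = 4, compared with untreated cells.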

[5] = system: Hepatitis B virus subtype adw2; assay: Antiviral activity against Hepatitis B virus subtype adw2 infected in human HuH7 cells assessed as inhibition of HBsAg secretion after 3 days by EIA; type: functional, cell-based
In short: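 HBV-expressing Huh7 cells were given 2.5, 5 or 10 μg/mL for 3 days. HBsAg and HBeAg in the conditioned medium were measured by enzyme immunoassay. Mean ± SD, n = 3, compared with untreated cells.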

[6] = system: Huh-7; assay: Decrease in NF-kB p50 protein expression in human HuH7 cells transfected with pHBV1.2 at 5 ug/ml after 2 days by immunoblot method relative to control; type: functional; in short: as §2
[7] = system: Huh-7; assay: Effect on IKKalpha protein expression in human HuH7 cells transfected with pHBV1.2 at 2.5 ug/ml after 2 days by immunoblot method relative to control; type: functional
In short: (§3)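 HBV adw2 genome plasmid pHBV1.2 transfected into Huh7 for 2 days, then 2.5, 5 or 10 μg/mL for another 2 days. Whole-cell protein extracted with protease inhibitors, then SDS-PAGE immunoblot for NF-κB and MAPK pathway proteins. Blots are representative of three sets of experiments.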

[8] = system: Huh-7; assay: Decrease in IKKalpha protein expression in human HuH7 cells transfected with pHBV1.2 at 5 ug/ml after 2 days by immunoblot method relative to control; type: functional; in short: as §2
[9] = Decrease in AP-1 (unknown origin) promoter activity expressed in human HuH7 cells cotransfected with pHBV1.2 at 10 ug/ml after 24 hrs by luciferase reporter gene assay; type: cell-based
In short: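 Huh7 cells were seeded for 24 h, then cotransfected with pHBV1.2, pRLSV40 and pAP1-Luc or pNF-κB-Luc responsive-element reporter for 24 h. Cells were treated at 10 μg/mL for 24 h and lysates were assayed for luciferase. Mean ± SD, n = 3, compared with untreated cells.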

[10] = system: Huh-7; assay: Effect on NF-kB p50 protein expression in human HuH7 cells transfected with pHBV1.2 at 2.5 ug/ml after 2 days by immunoblot method relative to control; type: functional; in short: as §3
[11] = Antiviral activity against Hepatitis B virus subtype adw2 infected in human HepG2.2.15 cells assessed as inhibition of HBeAg secretion by EIA
[12] = system: Hepatitis B virus; assay: Decrease in HBV X promoter activity infected in human HuH7 cells cotransfected with pHBV1.2 at 10 ug/ml after 24 hrs by luciferase reporter gene assay; type: cell-based; in short: as §1
[13] = Cytotoxicity against human HepG2.2.15 cells assessed as reduction in cell viability after 3 days by MTS assay; conditions: read-out: TC50
[14] = Antiviral activity against Hepatitis B virus subtype adw2 infected in human HuH7 cells assessed as inhibition of viral DNA replication at 10 ug/ml after 2 days by RT-PCR method relative to control; type: functional; conditions: Huh-7, 48 h
In short: (§4)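 Huh7 cells were cotransfected with pHBV1.2 and, where stated, 0.5 or 2.5 μg pCMV-p65 (or empty vector) for 2 days, then treated at 10 μg/mL for 2 days. In separate wells, HBV-expressing cells received 10 μg/mL with or without anisomycin (10 μM) for 2 days. Secreted viral particles were kit-isolated and HBV DNA was measured by real-time PCR, n = 3.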

[15] = system: Huh-7; assay: Decrease in IKKalpha protein expression in human HuH7 cells transfected with pHBV1.2 at 10 ug/ml after 2 days by immunoblot method relative to control; type: functional; in short: as §2
[16] = system: Hepatitis B virus subtype adw2; assay: Antiviral activity against Hepatitis B virus subtype adw2 infected in human HuH7 cells cotransfected with pCMV-p65 assessed as inhibition of viral DNA replication at 10 ug/ml after 2 days by RT-PCR method; type: functional, cell-based; in short: as §4
[17] = Antiviral activity against Hepatitis B virus subtype adw2 infected in human HuH7 cells assessed as reduction in HBcAg level at 5 ug/ml after 2 days by immunoblot method relative to control; type: functional
In short: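 Huh7 cells were transfected with pHBV1.2 (1.2-fold HBV adw2 genome) for 2 days, then exposed to 2.5, 5 or 10 μg/mL for another 2 days. Whole-cell protein was extracted with protease inhibitors. SHBs, HBcAg and HBx were detected by immunoblot, with α-tubulin for comparison.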

[18] = system: Huh-7; assay: Decrease in NF-kB p65 protein expression in human HuH7 cells transfected with pHBV1.2 at 5 ug/ml after 2 days by immunoblot method relative to control; type: functional; in short: as §2
[19] = Antiviral activity against Hepatitis B virus subtype adw2 infected in human HuH7 cells assessed as inhibition of viral DNA replication by RT-PCR method; type: functional, cell-based; conditions: Huh-7
[20] = system: Hepatitis B virus subtype adw2; assay: Antiviral activity against Hepatitis B virus subtype adw2 infected in human HuH7 cells assessed as reduction in precore/pregenomic RNA level at 2.5 to 10 ug/ml after 2 days by northern blot method; type: functional, cell-based
In short: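 After pHBV1.2 transfection of Huh7 cells for 2 days, cells were treated at 2.5, 5 or 10 μg/mL for 2 more days. Total RNA was Northern-blotted with an HBV whole-genome DNA probe. GAPDH served as loading control and β-gal marked transfection efficiency. Bands from three experiments were quantified by densitometry and normalized to GAPDH.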

Q: What does the source list for `C=C1C[C@@]23CC[C@H]4[C@@](C)(CCC[C@@]4(C)NC(=O)NCCCC)[C@@H]2CC[C@]1(O)C3`?
A: Activity [1]: Active; fold change (FC) [2]: 0.33; Activity [3]: inactive; Activity [4]: Toxic; inhibition [5]: Dose-dependent effect; fold change (FC) [6]: 0.97; fold change (FC) [7]: 1.1; fold change (FC) [8]: 1.01; Activity [9]: Active; fold change (FC) [10]: 1.01; IC50 [11]: 20.4 µM; Activity [12]: Active; CC50 at 72 h [13]: 972 µM; inhibition at 10 µg/mL [14]: 38%; fold change (FC) [15]: 0.46; inhibition [16]: inactive; fold change (FC) [17]: 0.81; fold change (FC) [18]: 0.88; IC50 [19]: 16.9 µM; Activity [20]: Active
